Measured values published in ChEMBL document CHEMBL4038346, “Effect of Nitrogen Atom Substitution in A3 Adenosine Receptor Binding: N-(4,6-Diarylpyridin-2-yl)acetamides as Potent and Selective Antagonists” (J Med Chem, 2017).
The source made the active and inactive calls. The calls are words filed in the database; no cut-off is given here.

Experiments:
[1] = target: T1, Adenosine receptor A2a (Homo sapiens, UniProt P29274); experiment: Displacement of [3H]ZM241385 from human adenosine A2A receptor expressed in human HeLa cell membranes at 1 uM after 30 mins relative to control
T1 sequence (P29274 whole entry): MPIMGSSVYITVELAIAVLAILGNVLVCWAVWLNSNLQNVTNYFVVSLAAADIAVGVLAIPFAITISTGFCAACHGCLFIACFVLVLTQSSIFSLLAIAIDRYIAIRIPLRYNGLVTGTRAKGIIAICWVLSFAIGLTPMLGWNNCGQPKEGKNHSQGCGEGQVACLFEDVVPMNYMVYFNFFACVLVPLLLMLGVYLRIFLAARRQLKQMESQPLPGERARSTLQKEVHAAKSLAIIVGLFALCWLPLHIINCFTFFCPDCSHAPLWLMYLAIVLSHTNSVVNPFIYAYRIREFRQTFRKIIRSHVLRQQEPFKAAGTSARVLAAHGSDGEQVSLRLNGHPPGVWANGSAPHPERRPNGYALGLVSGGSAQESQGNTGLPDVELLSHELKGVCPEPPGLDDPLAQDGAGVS

[2] = target: T2, Adenosine receptor A1 (Homo sapiens, UniProt P30542); experiment: Displacement of [3H]DPCPX from human adenosine A1 receptor expressed in CHO cell membranes after 60 mins
T2 sequence (P30542 whole entry): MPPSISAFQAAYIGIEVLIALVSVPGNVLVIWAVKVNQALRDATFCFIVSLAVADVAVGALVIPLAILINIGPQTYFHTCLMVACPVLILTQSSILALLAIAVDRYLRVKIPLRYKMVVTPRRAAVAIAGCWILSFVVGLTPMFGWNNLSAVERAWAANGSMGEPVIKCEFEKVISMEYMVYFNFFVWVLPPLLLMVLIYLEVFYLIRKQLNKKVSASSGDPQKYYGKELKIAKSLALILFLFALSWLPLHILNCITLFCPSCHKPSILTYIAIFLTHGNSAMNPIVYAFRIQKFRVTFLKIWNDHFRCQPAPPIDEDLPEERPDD

[3] = target: T3, Adenosine receptor A3 (Homo sapiens) (UniProt P0DMS8); experiment: (§1) Displacement of [3H]NECA from human adenosine A3 receptor expressed in human HeLa cell membranes after 180 mins
T3 sequence (whole entry): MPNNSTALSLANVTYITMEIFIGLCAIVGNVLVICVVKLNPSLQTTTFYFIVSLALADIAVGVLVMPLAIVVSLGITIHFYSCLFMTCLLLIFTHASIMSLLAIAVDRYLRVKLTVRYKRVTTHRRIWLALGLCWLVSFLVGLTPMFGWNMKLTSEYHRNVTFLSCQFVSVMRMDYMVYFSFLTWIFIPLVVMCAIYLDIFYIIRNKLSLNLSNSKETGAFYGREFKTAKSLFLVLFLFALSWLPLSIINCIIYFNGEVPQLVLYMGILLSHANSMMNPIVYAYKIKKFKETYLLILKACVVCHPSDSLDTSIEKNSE

[4] = target: T1, Adenosine receptor A2a; experiment: Displacement of [3H]ZM241385 from human adenosine A2A receptor expressed in human HeLa cell membranes after 30 mins
[5] = target: T4, Adenosine receptor A3 (Homo sapiens, UniProt P0DMS8); experiment: as §1
T4 sequence (P0DMS8 whole entry): T3 sequence (whole entry)

[6] = target: T5, Adenosine receptor A2b (Homo sapiens, UniProt P29275); experiment: Displacement of [3H]DPCPX from human adenosine A2B receptor expressed in HEK293 cell membranes after 30 mins
T5 sequence (P29275 whole entry): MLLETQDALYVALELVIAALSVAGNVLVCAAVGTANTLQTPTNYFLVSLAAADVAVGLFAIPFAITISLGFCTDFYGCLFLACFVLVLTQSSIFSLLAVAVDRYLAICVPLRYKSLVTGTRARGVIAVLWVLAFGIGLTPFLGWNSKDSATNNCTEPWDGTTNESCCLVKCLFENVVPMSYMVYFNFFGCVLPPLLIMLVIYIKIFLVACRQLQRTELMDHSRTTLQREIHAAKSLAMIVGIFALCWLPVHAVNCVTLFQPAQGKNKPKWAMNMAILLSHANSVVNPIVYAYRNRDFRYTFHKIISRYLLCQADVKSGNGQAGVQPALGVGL

[7] = target: T6, Adenosine receptor A2b (Homo sapiens) (UniProt P29275); experiment: Displacement of [3H]DPCPX from human adenosine A2B receptor expressed in HEK293 cell membranes at 1 uM after 30 mins relative to control
T6 sequence (whole entry): T5 sequence (P29275 whole entry)

[8] = target: T7, Adenosine receptor A1 (Homo sapiens) (UniProt P30542); experiment: Displacement of [3H]DPCPX from human adenosine A1 receptor expressed in CHO cell membranes at 1 uM after 60 mins relative to control
T7 sequence (whole entry): T2 sequence (P30542 whole entry)

[9] = target: Adenosine receptors; A1 & A3 (Homo sapiens) (UniProt P30542+P0DMS8); experiment: Selectivity ratio of Ki for human adenosine A1 receptor expressed in CHO cell membranes to Ki for human adenosine A3 receptor expressed in human HeLa cell membranes; assay type: cell-based
[10] = target: T3, Adenosine receptor A3 (Homo sapiens); experiment: Antagonist activity at human adenosine A3 receptor expressed in CHO cells assessed as decrease in NECA-induced inhibition of forskolin-stimulated cAMP formation preincubated for 15 mins followed by NECA addition for 10 mins and subsequent forskolin challenge for 5 mins by enzyme immunoassay; assay type: functional, cell-based
In short: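 CHO-A3 cells seeded at 20 000/well in DMEM-F12 with 10% FCS and 1% L-glutamine, grown 24 h at 37 °C, 5% CO2. Washed, then preincubated 15 min at 37 °C in DMEM-F12/25 mM HEPES pH 7.4 with 30 μM rolipram plus antagonist.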

**Q.** How did the inhibition [1] turn out when `COc1ccc(-c2cc(NC(C)=O)nc(-c3ccc(OC)cc3)c2)cc1` was run?
**A.** Its inhibition is 15%.

**Q.** Which results are given for `COc1cccc(-c2cc(NC(C)=O)nc(-c3cccc(OC)c3)c2)c1`?
**A.** inhibition [1]: 21%; Ki [2]: 239 nM

**Q.** For `CC(=O)Nc1cc(-c2ccc(C(C)=O)cc2)nc(-c2ccc(C(C)=O)cc2)n1`, which inhibition [3] is on record?
**A.** Its inhibition is “Active”.

**Q.** With `COc1cccc(-c2cc(NC(C)=O)nc(-c3cccc(OC)c3OC)c2)c1OC` as the compound, how does the Ki [4] read?
**A.** The Ki was 353 nM.

**Q.** For `COc1cccc(OC)c1-c1cc(NC(C)=O)nc(-c2c(OC)cccc2OC)c1`, which inhibition [1] is on record?
**A.** The inhibition was 1%.

**Q.** What does the source list for `CC(=O)Nc1cc(-c2ccccc2)cc(-c2ccccc2)n1`?
**A.** inhibition [1]: 49%; Ki [5]: 98.5 nM; Ki [6]: 51.2 nM; Ki [2]: 21.1 nM

**Q.** `CC(=O)Nc1cc(-c2ccc(C)cc2)cc(-c2ccc(C)cc2)n1` was tested. Which inhibition [1] did it give?
**A.** Its inhibition is 1%.

**Q.** Which inhibition [7] does the source give for `COc1ccccc1-c1cc(NC(C)=O)nc(-c2ccccc2OC)c1` here?
**A.** Its inhibition is 19%.

**Q.** And the inhibition [1]?
**A.** Its inhibition is 1%.

**Q.** And the inhibition [8]?
**A.** The inhibition was 8%.

**Q.** And the Ki [5]?
**A.** The Ki was 781 nM.

**Q.** With `CC(=O)Nc1cc(-c2ccc(OC(F)(F)F)cc2)cc(-c2ccc(OC(F)(F)F)cc2)n1` as the compound, how does the inhibition [1] read?
**A.** The inhibition was 1%.

**Q.** For `CC(=O)Nc1cc(-c2ccc(C(C)=O)cc2)cc(-c2ccc(C(C)=O)cc2)n1`, which inhibition [1] is on record?
**A.** Its inhibition is 4%.

**Q.** Which inhibition [1] does the source give for `COc1ccc(-c2cc(NC(C)=O)nc(-c3ccc(OC)cc3OC)c2)c(OC)c1` here?
**A.** Its inhibition is 2%.

**Q.** With `COc1ccc(-c2cc(NC(C)=O)nc(-c3ccc(OC)c(OC)c3)c2)cc1OC` as the compound, how does the inhibition [1] read?
**A.** The inhibition was 1%.

**Q.** `CSc1ccc(-c2cc(NC(C)=O)nc(-c3ccc(SC)cc3)c2)cc1` was tested. Which inhibition [1] did it give?
**A.** The inhibition was 2%.

**Q.** Which inhibition [1] does the source give for `COc1cc(OC)cc(-c2cc(NC(C)=O)nc(-c3cc(OC)cc(OC)c3)c2)c1` here?
**A.** Its inhibition is 2%.

**Q.** `COc1ccc(OC)c(-c2cc(NC(C)=O)nc(-c3cc(OC)ccc3OC)c2)c1` was tested. Which inhibition [7] did it give?
**A.** The inhibition was 1%.

**Q.** And the inhibition [1]?
**A.** The inhibition was 3%.

**Q.** And the inhibition [8]?
**A.** Its inhibition is 3%.

**Q.** What about the Ki [5] of the same compound?
**A.** Its Ki is 35.2 nM.

**Q.** For `CC(=O)Nc1cc(-c2ccc3c(c2)OCO3)cc(-c2ccc3c(c2)OCO3)n1`, which inhibition [7] is on record?
**A.** The inhibition was 27%.

**Q.** What about the inhibition [1] of the same compound?
**A.** The inhibition was 9%.

**Q.** And the Ki [5]?
**A.** Its Ki is 2.8 nM.

**Q.** And the Ratio Ki [9]?
**A.** Its Ratio Ki is 30.

**Q.** And the Kb [10]?
**A.** The Kb was 1.9 nM.

**Q.** What about the Ki [2] of the same compound?
**A.** The Ki was 91.1 nM.

**Q.** For `COc1ccccc1-c1cc(NC(C)=O)nc(-c2ccccc2OC)n1`, which inhibition [3] is on record?
**A.** The inhibition was “Active”.

**Q.** What does the source list for `COc1cc(-c2cc(NC(C)=O)nc(-c3cc(OC)c(OC)c(OC)c3)c2)cc(OC)c1OC`?
**A.** inhibition [7]: 4%; inhibition [1]: 15%; inhibition [8]: 8%; Ki [5]: 116 nM
